# Measurements reported in the array DNA melting data of Ke et al. (doi:10.1101/2024.01.08.574731).
# Columns and labels:
# [1] = folding enthalpy; higher = less favourable; fluorescence melt of hairpins on a sequencing array, two-state fit; settings: sodium 0.088 M
# Summary of the method: (§1)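 Cy3 signals were normalised both to pre-quench Cy3 and to control constructs. They came from library hairpins carrying annealed Cy3 and quencher oligos on a sequenced MiSeq flow cell, imaged in 50 mM Na-HEPES pH 8.0, 25 mM NaCl, in 2.5 °C steps up to 60 °C. Bootstrapped two-state fits gave melting temperature and folding enthalpy, and four replicates were combined by inverse variance. Fitted temperatures were then raised by 9.35 °C to match UV melts.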
# [2] = melting temperature; fluorescence melt of hairpins on a sequencing array, two-state fit, raised by 9.35 °C to match UV melts; settings: sodium 0.088 M
# Summary of the method: as §1
Sequence,folding enthalpy [1] [kJ/mol],Tm [2] [°C]
GACCAACGAAAGTTGTC (((.(((....)))))),-60.7,40.8
GTAGAAACGAAAGTTTAC (((..(((....)))))),-66.3,27.4
CGCGGATTGCTCCGCG ((((((....)))))),-204,64.9
GGCGTCCGAAAGGAGGCC (((.(((....))).))),-113,69.1
CGGGCGGAAACGCATCCG ((((((....)))..))),-66.7,44.3
GCCAGTTCGAAAGAAGGC (((..(((....)))))),-84.6,37.1
GGCGAAGGAAACTTCGTC (.(((((....))))).),-149,53.1
GATCCGATTTCGGATC ((((((....)))))),-138,62.6
GAGCGCGAAAGCGTGCTC ((((((....)))..))),-71.7,56.4
GTCTAGCCGAAAGGCGAC (((..(((....)))))),-45,43.1
GTGTGCGGAAACGCGTAC ((..(((....)))..)),-68.2,43.7
GAGGGGCCGAAAGGCCTC (((..(((....)))))),-31,46.4
GTCTCAGGAAACTGGGAC (((.(((....))).))),-149,49.8
GCAGTCGGAAACGATTGC (((.(((....))).))),-183,54.4
GATGCACGAAAGTGATC (((.(((....)))))),-56.9,36.6
GGAATCGAAAGATATCC ((((((....))).))),-55.9,29.1
GTCGTAGGAAACTGCGAC ((((.((....)).)))),-231,53.5
GTTTGTCGAAAGACGAAC (((.(((....))).))),-163,53.1
GGGTAACGAAAGTTCCCC (((.(((....))).))),-115,50.6
GCCCAGCGAAAGCTATGC ((..(((....)))..)),-21.5,25.6
GATCGAATATCGATC ((((((...)))))),-140,50.4
GGGTTCGGAAACAAACCC (((((.(....).))))),-125,43
GTCATATCGAAAGATGAC (((..(((....)))))),-109,37.1

Sequence,folding enthalpy [1] [kJ/mol],Tm [2] [°C]
GTATCGCCGAAAGGCTAC (((..(((....)))))),-27.5,32.9
GCCCTACCGAAAGGTGGC (((..(((....)))))),-86.9,49
GAGTGGGGAAACCTGCTC (((..((....))..))),-112,39.8
GCAATTGAAAAATTGC ((((((....)))))),-134,53.4
GACGTTGGAAACAGTGTC (((..((....))..))),-59,31.2
GATAGACCGAAAGGTATC (((..(((....)))))),-47.4,28.2
GGGCCCGGAAACGAGCCC ((((.((....)).)))),-199,57.5
GTAATCGGAAACGATTGC (.(((((....))))).),-107,48.2
GATCGTTTACACGATC ((((((....)))))),-190,53.8
GATCTCTCTTGAGATC ((((((....)))))),-159,53.5
GGGGCGGCGAAAGCCCCC (((..(((....)))))),-69.4,64
GCCAATGGAAACATTGAC (.(((((....))))).),-92.9,37.7
GCTTCTCGAAAGAGAGC (((.(((....)))))),-91.9,49.4
GATCTTCTTGAAGATC ((((((....)))))),-201,54
GTAGACGAAAGTCAATAC ((((((....)))..))),-56.4,27.6
GTGGACGAAAGTCGGCAC ((((((....)))..))),-65,39.8
GCGTAGGGAAACCTGTGC ((..(((....)))..)),-59.5,37.4
GTCCAACCGAAAGGTGAC (((..(((....)))))),-68.1,37.2
GGATATTCGAAAGAATCC (((..(((....)))))),-57.1,26.9
CGAGCGGAAACGCCCTCG ((((((....)))..))),-53.6,35.9
GGCTTTGGAAACAAAACC ((.((((....)))).)),-114,36.8
GCGTATCGAAAGATCCGC (((.(((....))).))),-159,50.2
GATCCAAAACTGGATC ((((((....)))))),-132,45.6

Sequence,folding enthalpy [1] [kJ/mol],Tm [2] [°C]
GCTAACGAAAGTTCTAGC ((((((....)))..))),-47.8,28.8
GGCTTTTCGAAAGAAGCC (((..(((....)))))),-141,45.6
GTTAGCGGAAACGTTAAC ((((.((....)).)))),-121,44.2
GCTTCGAAAGAAGC (((((....))))),-111,66.8
GTCTGCGAAAGCAGCGAC ((((((....)))..))),-52.1,60.6
GATCACCGTAGTGATC ((((((....)))))),-214,57
GATCACCAGGGTGATC ((((((....)))))),-153,62.2
GGCGGAGGAAACTCTGCC (((.(((....))).))),-214,57.1
GGACCCGAAAGGGCGTCC ((((((....)))..))),-69.9,49.1
GCGGTGGGAAACCATCGC (((.(((....))).))),-171,61.8
GATCCCCATAGGGATC ((((((....)))))),-172,62.8
GGCTTACCGAAAGGTGCC (((..(((....)))))),-96.7,50.2
GGCGGCACGAAAGTGGCC (((..(((....)))))),-48.3,52
GACTGAGAAATCAGTC ((((((....)))))),-138,53.1
GCCGTACGAAAGTATGGC (((.(((....))).))),-179,61.4
GTGGATGGAAACATCCAC (((((((....))))))),-210,65.1
GATGACGAAAGTCGTATC ((((((....)))..))),-50.8,36
GAAGACGAAAGTCAATTC ((((((....)))..))),-65,32.9
GATCGCCTAAGCGATC ((((((....)))))),-171,68
GATCTATCCGTAGATC ((((((....)))))),-126,43.1
GATCGGTTGGCCGATC ((((((....)))))),-176,60.9
GATCTCAGCGGAGATC ((((((....)))))),-160,53.7
GGCACTCGAAAGAGAGCC (((.(((....))).))),-193,59

Sequence,folding enthalpy [1] [kJ/mol],Tm [2] [°C]
GGGTTTCCGAAAGGACCC (((..(((....)))))),-80.6,40.6
GATCTCTGTGGAGATC ((((((....)))))),-155,57.2
GCGACCATCGC ((((...)))),-73.6,46.4
GATAGCGGAAACACTATC (((((.(....).))))),-116,36.5
GTGAGTCGAAAGACGCAC (((.(((....))).))),-144,60
ATGTCGAAAGACAT (((((....))))),-81.9,53.5
GCTTGGCGAAAGCGACGC ((.(.((....)).).)),-55.4,45.5
GCCTGACGAAAGTCGGC (((.(((....)))))),-97.2,63.1
GTGCCCGAAAGGGCCCAC ((((((....)))..))),-24.2,41
GATCAGATTCCTGATC ((((((....)))))),-163,48.5
GGCTGAGGAAACTCGGCC (((.(((....))).))),-195,58.3
GCCCAGCCGAAAGGCGGC (((..(((....)))))),-44.5,62.4
GATGCAGGAAACTGCATC (((((((....))))))),-182,64.7
GATCAAAACTTTGATC ((((((....)))))),-150,46.6
GTAATTGGAAACAGTTAC ((((.((....)).)))),-88.5,35.9
GCCGTGCGAAAGCCCAGC ((.(.((....)).).)),-43.2,29.4
GTCATAACGAAAGTTGAC (((..(((....)))))),-102,37.2
GTCCCGGGAAACCAGGAC ((((.((....)).)))),-95.1,46
GGGACCGAAAGGTCGCCC ((((((....)))..))),-43,57.5
GGATAGCGAAAGCTCTCC (((.(((....))).))),-129,45.4
GAGACCACGAAAGTGCTC (((..(((....)))))),-41.1,27.7
GCCAGTCGAAAGACGGC (((.(((....)))))),-141,61.6
GATCCTTCGAGGATC ((((((...)))))),-120,54.4
